Results on four molecules are retold here after publication PMC8652384 (Experimental and Therapeutic Medicine, 2021).

Data set [1] addresses VLA-4 (Homo sapiens, UniProt P05556+P13612). The data set can be described thus: VLA-4 conformation activation assay. In kind it is binding. The note with it: LAX7R and TXL3 cells; without 5 mM Mn2+. The method in brief: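 LAX7R or TXL3 cells, 1x10^6/ml in HEPES buffer pH 7.4 with 0.1% HSA, Ca2+ and Mg2+, incubated 30 min at 37°C with test compound (0-100 µM) or human VCAM-1 ([…]), 10% PE-HUTS-21, ±5 mM Mn2+. DAPI added during final 5 min. PE MFI read on viable cells by flow cytometry; isotype control gave nonspecific binding. Occupancy curves fitted by variable-slope sigmoidal model.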

The conditions of data set [2]: cited from earlier work.
In data set [3] the target is T1, integrin α4 (Homo sapiens, UniProt P05556+P13612). The note with it: cited from earlier work.
The test system of data set [4] is HUVECs. The data set is described as follows: Endothelial tube formation assay. In kind it is cell-based, human. The note with it: data not shown. An outline of the steps:
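HUVECs (4-6x10^4/well) pre-treated 30 min at 37°C with test compound (0, 5 or 25 µM) or a reference α4 antagonist (0 or 25 µM), then seeded on Matrigel-coated wells for 4-6 h at 37°C, 5% CO2. Three fields per well imaged by phase contrast (x100); nodes, segments, meshes and total area quantified by image analysis.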

In data set [5] the test system is primary ALL. The note with it: cited from earlier work.
The target of data set [6] is T1, integrin α4. The data set is described as follows: Western blot analysis of integrin α4 protein. It counts as cell-based. The note with it: MG132 1 µM; 96 h; LAX7R, LAX53, LAX56, REH.

Where two headings read alike, the source gives them in different places. Residues, ends and D or L forms follow the SMILES beside them. *: point of attachment. Cbz = O=C(OCc1ccccc1)*

In the case of “vascular cell adhesion molecule-1 [VCAM-1]”, the “conformation changes corresponding to VLA-4 activation” value in data set [1] is “little conformation changes”.
For natalizumab [NZM], the progressive multifocal leukoencephalopathy result in data set [2] (patients treated with NZM) is recorded as “progressive multifocal leukoencephalopathy can arise”. Moreover, the results for the “patients with antibodies against natalizumab” value in data set [2] (patients with Crohn's disease) and in data set [2] (patients with MS) were 7% and 11%, respectively. Also, the “de-adhesion of B-ALL cells from VCAM-1” value in data set [3] is “can cause the de-adhesion of B-ALL cells from VCAM-1”. Also, in data set [4], the angiogenesis inhibition result is “no statistical differences”.
In the case of `CCCC[C@H](NC(=O)N[C@@H](CC(=O)O)c1ccc2c(c1)OCO2)C(=O)N(Cc1cccs1)Cc1cccs1` [TBC3486], the “survival of mice with primary ALL” value in data set [5] is listed as “prolonged the survival of the mice”.
Regarding `CC(C)C[C@@H](C=O)NC(=O)[C@H](CC(C)C)NC(=O)[C@H](CC(C)C)NC(=O)OCc1ccccc1` [MG132] (Cbz-Leu-Leu-Leu-aldehyde), the “restoration of α4 decreased by AVA4746 (25 µM)” value in data set [6] is on record as “partially restored by MG132 in all cases apart from LAX56”.
